ChEMBL document CHEMBL1153097, “Synthesis and biological evaluation of a novel series of pyrazole chalcones as anti-inflammatory, antioxidant and antimicrobial agents” (Bioorg Med Chem, 2009)
Activity calls are given as the source filed them. No cut-off for these calls is given here.

Assays:
Staphylococcus aureus [1] = experiment: Antimicrobial activity against Staphylococcus aureus MTCC 96 at 10 ug/ml after 24 hrs by agar diffusion method; assay type: functional; details: MTCC 96, 24 h, read-out: IZ
Outline: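 Mueller Hinton agar seeded with 0.1 mL of bacterial suspension in sterile 0.85% saline at 10⁵ cfu/mL. Duplicate plates incubated 24 h at 37 ± 0.5 °C. Activity read as zone of inhibition in mm.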

Klebsiella pneumoniae [2] = experiment: Antimicrobial activity against Klebsiella pneumoniae NCIM 2957 at 10 ug/ml after 24 hrs by agar diffusion method; assay type: functional; details: NCIM 2957, 24 h, read-out: IZ
Outline: (§1)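 Agar diffusion on Mueller Hinton agar. Plates were seeded with 0.1 mL of bacterial suspension at 10⁵ cfu/mL in 0.85% sterile saline. Duplicate plates were incubated 24 h at 37 °C, and the zone of inhibition was measured in mm.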

Proteus vulgaris [3] = experiment: Antimicrobial activity against Proteus vulgaris MTCC 1771 at 10 ug/ml after 24 hrs by agar diffusion method; assay type: functional; details: MTCC 1771, 24 h, read-out: IZ; outline: as §1
Trichoderma viride [4] = experiment: Antimicrobial activity against Trichoderma viride MTCC 167 at 250 ug/ml after 48 hrs by agar diffusion method; assay type: functional; details: MTCC 167, 48 h, read-out: IZ
Outline: (§2)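 Agar diffusion on Sabouraud's dextrose agar. Plates were spread with 0.1 mL of fungal spore suspension in sterile distilled water, adjusted to 10⁶ cfu/mL. Duplicate plates were incubated 48 h at 28 °C, and the zone of inhibition was measured in mm.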

Aspergillus flavus [5] = experiment: Antimicrobial activity against Aspergillus flavus MTCC 2501 at 250 ug/ml after 48 hrs by agar diffusion method; assay type: functional; details: MTCC 2501, 48 h, read-out: IZ; outline: as §2
Bacillus subtilis = experiment: Antimicrobial activity against Bacillus subtilis MTCC 1789 at 100 ug/ml after 24 hrs by agar diffusion method; assay type: functional; details: MTCC 1789, 24 h, read-out: IZ; outline: as §1
Aspergillus niger [6] = experiment: Antimicrobial activity against Aspergillus niger MTCC 1781 at 250 ug/ml after 48 hrs by agar diffusion method; assay type: functional; details: MTCC 1781, 48 h, read-out: IZ; outline: as §2
Escherichia coli = experiment: Antimicrobial activity against Escherichia coli MTCC 1650 at 100 ug/ml after 24 hrs by agar diffusion method; assay type: functional; details: MTCC 1650, 24 h, read-out: IZ; outline: as §1
THP-1 [7] = experiment: Antiinflammatory activity in human THP1 cells assessed as inhibition of LPS-induced TNFalpha release at 10 uM after 24 hrs by ELISA; assay type: functional; details: THP-1, 24 h
Outline: (§3)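 PMA-differentiated THP-1 cells in RPMI 1640 with 10% FBS, penicillin and streptomycin. Test compound in 0.5% DMSO added 30 min at 37 °C before E. coli 0127:B8 LPS, then further incubation at 37 °C. Supernatant TNF-α and IL-6 measured by ELISA. Percent inhibition calculated against control.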

[8] = test system: Radical scavenging activity; experiment: Antioxidant activity assessed as DPPH radical scavenging activity; assay type: functional; design: concentration or dose not given beside the values
Staphylococcus aureus [9] = experiment: Antimicrobial activity against Staphylococcus aureus MTCC 96 at 100 ug/ml after 24 hrs by agar diffusion method; assay type: functional; details: MTCC 96, 24 h, read-out: IZ; outline: as §1
Klebsiella pneumoniae [10] = experiment: Antimicrobial activity against Klebsiella pneumoniae NCIM 2957 at 100 ug/ml after 24 hrs by agar diffusion method; assay type: functional; details: for zone of inhibition at 100 µg/mL: NCIM 2957, 24 h, read-out: IZ; outline: as §1
THP-1 [11] = experiment: Cytotoxicity against human THP1 cells assessed as CCK8 […] at 10 uM after 24 hrs […]; assay type: cell-based; details: thp-1, 24 h
Outline: (§4)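 Cytotoxicity was read with CCK-8 in the same wells as the cytokine assay. PMA-differentiated THP-1 cells were exposed to compound in 0.5% DMSO for 30 min at 37 °C, then stimulated with LPS and incubated further at 37 °C.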

THP-1 [12] = experiment: Antiinflammatory activity in human THP1 cells assessed as inhibition of LPS-induced IL6 release at 10 uM after 24 hrs by ELISA; assay type: functional; details: THP-1, 24 h; outline: as §3
Proteus vulgaris [13] = experiment: Antimicrobial activity against Proteus vulgaris MTCC 1771 at 100 ug/ml after 24 hrs by agar diffusion method; assay type: functional; details: MTCC 1771, 24 h, read-out: IZ; outline: as §1
Aspergillus flavus [14] = experiment: Antimicrobial activity against Aspergillus flavus MTCC 2501 at 30 ug/ml after 48 hrs by agar diffusion method; assay type: functional, organism-based
Outline: (§5)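 Fungal spore suspensions in sterile distilled water adjusted to 10⁶ cfu/mL; 0.1 mL spread on Sabouraud's dextrose agar plates. Duplicate plates incubated 48 h at 28 ± 0.2 °C. Activity read as zone of inhibition in mm.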

Aspergillus niger [15] = experiment: Antimicrobial activity against Aspergillus niger MTCC 1781 at 30 ug/ml after 48 hrs by agar diffusion method; assay type: functional, organism-based; outline: as §5
Trichoderma viride [16] = experiment: Antimicrobial activity against Trichoderma viride MTCC 167 at 30 ug/ml after 48 hrs by agar diffusion method; assay type: functional, organism-based; outline: as §5
THP-1 [17] = experiment: Antiinflammatory activity in human THP1 cells assessed as inhibition of LPS-induced IL6 release at 1 uM/mL after 24 hrs by ELISA; assay type: functional; details: THP-1, 24 h; outline: as §3
THP-1 [18] = experiment: Antiinflammatory activity in human THP1 cells assessed as inhibition of LPS-induced TNFalpha release at 1 uM/mL after 24 hrs by ELISA; assay type: functional; details: THP-1, 24 h; outline: as §3
[19] = Cytotoxicity against human THP1 cells assessed as CCK8 […] at 1 uM/mL after 24 hrs […]; assay type: cell-based; details: THP-1 cells; outline: as §4

Row | Molecule | zone of inhibition at 250 µg/mL (Trichoderma viride [4]) [mm] | zone of inhibition at 250 µg/mL (Aspergillus flavus [5]) [mm] | zone of inhibition at 100 µg/mL (Bacillus subtilis) [mm] | zone of inhibition at 250 µg/mL (Aspergillus niger [6]) [mm] | zone of inhibition at 100 µg/mL (Escherichia coli) [mm] | inhibition at 10 µM (THP-1 [7]) [%] | Activity [8] [%] | zone of inhibition at 100 µg/mL (Staphylococcus aureus [9]) [mm] | Activity (THP-1 [11]) [%] | inhibition at 10 µM (THP-1 [12]) [%] | other results
1 | CN(C)[C@@H]1C(O)=C(C(N)=O)C(=O)[C@@]2(O)C(O)=C3C(=O)c4c(O)cccc4[C@@](C)(O)[C@H]3C[C@@H]12 [TETRACYCLINE] | – | – | – | – | – | – | – | – | – | – | zone of inhibition at 10 µg/mL (Staphylococcus aureus [1]): 17 mm; zone of inhibition at 10 µg/mL (Klebsiella pneumoniae [2]): 32 mm; zone of inhibition at 10 µg/mL (Proteus vulgaris [3]): 20 mm
2 | COc1ccc(C(=O)/C=C/c2cn(-c3ccccc3)nc2-c2ccc(OC)cc2OC)c(OC)c1 | 14 | 13 | 6 | 12 | 10 | 0 | 30.3 | 7 | 2.5107 | 37.9 | zone of inhibition at 100 µg/mL (Klebsiella pneumoniae [10]): 8 mm
3 | COc1ccc(-c2nn(-c3ccccc3)cc2/C=C/C(=O)c2ccc(OC)cc2OC)cc1 | 16 | 14 | 10 | 15 | 8 | 0 | 34.6 | 11 | 0 | 38.2 | zone of inhibition at 100 µg/mL (Proteus vulgaris [13]): 7 mm; inhibition zone (IZ) (Klebsiella pneumoniae [10]): Active
4 | COc1ccc(C(=O)/C=C/c2cn(-c3ccccc3)nc2-c2cccc(Cl)c2)c(OC)c1 | 11 | 10 | 8 | 9 | 9 | 0 | 29.7 | 6 | 0 | 67.5 | zone of inhibition at 100 µg/mL (Proteus vulgaris [13]): 8 mm; inhibition zone (IZ) (Klebsiella pneumoniae [10]): Active
5 | COc1ccc(C(=O)/C=C/c2cn(-c3ccccc3)nc2-c2ccc(Cl)cc2)c(OC)c1 | 13 | 10 | 13 | 11 | 11 | 1.13 | 18.7 | 11 | 11.488 | 2.71 | zone of inhibition at 100 µg/mL (Proteus vulgaris [13]): 12 mm
6 | COc1ccc(C(=O)/C=C/c2cn(-c3ccccc3)nc2-c2ccccc2)c(OC)c1 | 14 | 15 | 10 | 12 | 10 | 0 | 31.8 | 8 | 0 | 64.7 | –
7 | COc1ccc(C(=O)/C=C/c2cn(-c3ccccc3)nc2-c2ccc(Cl)cc2Cl)c(OC)c1 | 10 | 10 | 9 | 8 | 11 | 0 | 18.2 | 10 | 0 | 40.8 | –
8 | NYSTATIN | – | – | – | – | – | – | – | – | – | – | inhibition zone (IZ) (Aspergillus flavus [14]): 11 mm; inhibition zone (IZ) (Aspergillus niger [15]): 11 mm; inhibition zone (IZ) (Trichoderma viride [16]): 12 mm
9 | COc1ccc(C(=O)/C=C/c2cn(-c3ccccc3)nc2-c2ccc(Br)cc2)c(OC)c1 | 13 | 13 | 7 | 11 | 9 | 1.81 | 17.2 | 8 | 0 | 11.3 | zone of inhibition at 100 µg/mL (Klebsiella pneumoniae [10]): 10 mm
10 | COc1ccc(O)c(C(C)(C)C)c1.COc1ccc(O)cc1C(C)(C)C | – | – | – | – | – | – | 66.8 | – | – | – | –
11 | COc1ccc(C(=O)/C=C/c2cn(-c3ccccc3)nc2-c2ccc(F)cc2)c(OC)c1 | 14 | 12 | 14 | 13 | 12 | 0 | 26.7 | 15 | 0 | 0 | zone of inhibition at 100 µg/mL (Proteus vulgaris [13]): 10 mm
12 | COc1ccc(C(=O)/C=C/c2cn(-c3ccccc3)nc2-c2ccc(C)cc2)c(OC)c1 | 15 | 12 | 8 | 14 | 11 | 0 | 13.5 | 9 | 0 | 0 | zone of inhibition at 100 µg/mL (Klebsiella pneumoniae [10]): 12 mm
13 | C[C@@H]1C[C@H]2[C@@H]3CCC4=CC(=O)C=C[C@]4(C)[C@@]3(F)[C@@H](O)C[C@]2(C)[C@@]1(O)C(=O)CO [DEXAMETHASONE] | – | – | – | – | – | – | – | – | – | – | inhibition at 1 µM (THP-1 [17]): 90%; inhibition at 1 µM (THP-1 [18]): 69%; inhibition at 24 h, 1 µM [19]: 0%
14 | COc1ccc(C(=O)/C=C/c2cn(-c3ccccc3)nc2-c2ccccc2Cl)c(OC)c1 | 12 | 9 | 7 | 11 | 12 | 0 | 13.8 | 8 | 0 | 14.5 | –
